Assay results from PMC13322713 (Molecular imaging and biology, 2025).
“And” between values parts separate entries of the source, which are not always exact repeats. Equal entries are not always repeated.

Assays:
DX3puro (αvβ6 −) cells = assay: Cell binding and internalization, DX3puro cells; assay type: cell-based; details: 1 h, 3.75 × 10^6 cells/experiment, mean ± SD, n = 4
In short: (§1)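 Cells cultured at 37 °C, 5% CO2 with 10% FBS and 1% PSG: puromycin-containing DMEM for the DX3 pair, RPMI for BxPC-3. Integrin expression was checked by flow cytometry beforehand. The radiotracer was incubated 1 h with 3.75 × 10^6 cells per experiment in PBS containing calcium and magnesium, with non-fat dry milk blocking. Internalization was at 37 °C. Bound and internalized fractions are expressed as % of total radioactivity, quadruplicate, mean ± SD.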

[1] = system: BxPC-3 tumor-bearing mice; assay: Biodistribution in BxPC-3 tumor-bearing mice; assay type: in vivo
In short: (§2)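 Female athymic nude mice, inoculated subcutaneously with 5 × 10^6 BxPC-3 cells in RPMI/Matrigel (1/1 v/v), used at ~0.5 cm tumor diameter (approx. 3 weeks). Isoflurane-anesthetized mice received the tail-vein radiotracer in PBS at 2.2–3.3 MBq, with mass held at 0.175 nmol by adding nonmetallated compound. Tissues collected 1, 2 and 4 h p.i. (n = 4 per time point), rinsed, γ-counted, and expressed as decay-corrected %ID/g, mean ± SD.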

[2] = Biodistribution in BxPC-3 tumor-bearing mice; assay type: in vivo; details: female, athymic nude, mouse, iv, 0.175 nmol per injection, total radioactivity
In short: as §2

[3] = Lipophilicity logD7.4, octanol/PBS partitioning; assay type: physicochemical; details: pH 7.4
[4] = Whole-body radioactivity / excretion during PET/CT study; design: species or system mice; details: female, athymic nude, mouse, in vivo, iv, 0.175 nmol per injection, total radioactivity
[5] = system: pancreatic BxPC-3 (αvβ6 +) cells; assay: Cell binding and internalization, BxPC-3 cells; assay type: cell-based
In short: as §1

DX3puroβ6 (αvβ6 +) cells = assay: Cell binding and internalization, DX3puroβ6 cells; assay type: cell-based
In short: as §1

integrin αvβ6 = integrin αvβ6 (Homo sapiens, UniProt P06756+P18564); assay: Competitive binding ELISA against Bt-LAP; details: ratio of ELISA IC50s
In short: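 Competitive ELISAs used biotinylated LAP as ligand for integrin αvβ6 and biotinylated vitronectin for αvβ3. IC50s came from a sigmoidal fit of binding over a peptide concentration range. The ratio is αvβ3 IC50 divided by αvβ6 IC50.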

integrin αvβ6, sequence (P06756 31-1048): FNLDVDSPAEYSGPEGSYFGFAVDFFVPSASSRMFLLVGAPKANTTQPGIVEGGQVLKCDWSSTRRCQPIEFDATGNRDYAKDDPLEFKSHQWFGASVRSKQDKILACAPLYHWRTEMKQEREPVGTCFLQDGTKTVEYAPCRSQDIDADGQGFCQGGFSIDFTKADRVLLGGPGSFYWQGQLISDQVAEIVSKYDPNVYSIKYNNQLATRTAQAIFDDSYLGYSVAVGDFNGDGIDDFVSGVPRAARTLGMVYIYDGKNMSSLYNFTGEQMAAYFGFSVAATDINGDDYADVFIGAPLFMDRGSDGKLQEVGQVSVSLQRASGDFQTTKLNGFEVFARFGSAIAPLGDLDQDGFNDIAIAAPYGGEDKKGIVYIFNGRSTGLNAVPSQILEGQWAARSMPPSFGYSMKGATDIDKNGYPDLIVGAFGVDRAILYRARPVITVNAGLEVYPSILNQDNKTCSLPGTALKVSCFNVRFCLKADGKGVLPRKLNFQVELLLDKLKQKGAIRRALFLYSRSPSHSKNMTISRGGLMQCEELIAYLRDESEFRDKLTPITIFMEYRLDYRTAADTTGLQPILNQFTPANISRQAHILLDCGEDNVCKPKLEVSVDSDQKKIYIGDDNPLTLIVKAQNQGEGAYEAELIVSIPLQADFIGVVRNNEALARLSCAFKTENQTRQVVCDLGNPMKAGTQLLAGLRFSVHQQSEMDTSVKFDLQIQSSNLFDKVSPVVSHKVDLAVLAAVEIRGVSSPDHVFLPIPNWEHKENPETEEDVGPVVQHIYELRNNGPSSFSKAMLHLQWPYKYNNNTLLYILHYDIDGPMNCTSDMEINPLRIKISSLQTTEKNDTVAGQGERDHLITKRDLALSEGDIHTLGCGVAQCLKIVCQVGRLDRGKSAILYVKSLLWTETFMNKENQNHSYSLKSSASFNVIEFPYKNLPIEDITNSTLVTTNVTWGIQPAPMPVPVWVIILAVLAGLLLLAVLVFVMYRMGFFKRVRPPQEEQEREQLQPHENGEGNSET
integrin αvβ6, sequence (P18564 22-788): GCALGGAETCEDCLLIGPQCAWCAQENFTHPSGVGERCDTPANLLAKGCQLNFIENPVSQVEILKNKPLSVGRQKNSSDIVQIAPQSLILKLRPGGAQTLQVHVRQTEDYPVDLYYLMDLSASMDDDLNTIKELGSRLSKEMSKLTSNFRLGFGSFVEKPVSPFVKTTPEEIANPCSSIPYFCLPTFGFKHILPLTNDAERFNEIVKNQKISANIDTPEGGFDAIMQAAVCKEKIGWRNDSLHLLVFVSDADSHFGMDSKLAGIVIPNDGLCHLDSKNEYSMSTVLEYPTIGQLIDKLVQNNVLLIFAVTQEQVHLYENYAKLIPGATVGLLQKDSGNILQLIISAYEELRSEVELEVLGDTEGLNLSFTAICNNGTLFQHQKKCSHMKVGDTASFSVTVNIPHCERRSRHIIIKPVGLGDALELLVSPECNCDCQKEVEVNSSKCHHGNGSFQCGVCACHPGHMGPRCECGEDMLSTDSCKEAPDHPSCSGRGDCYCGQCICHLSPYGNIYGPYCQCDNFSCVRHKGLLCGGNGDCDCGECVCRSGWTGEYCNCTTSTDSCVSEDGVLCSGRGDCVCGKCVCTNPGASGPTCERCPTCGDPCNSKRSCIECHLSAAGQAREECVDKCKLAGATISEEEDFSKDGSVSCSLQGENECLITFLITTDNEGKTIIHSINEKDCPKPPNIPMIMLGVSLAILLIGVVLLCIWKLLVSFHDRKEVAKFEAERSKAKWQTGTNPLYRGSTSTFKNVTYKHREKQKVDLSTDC

In the case of `CC(C)C[C@H](NC(=O)[C@H](CC(=O)O)NC(=O)CNC(=O)[C@H](CCCNC(=N)N)NC(=O)[C@H](CC(C)C)NC(=O)[C@H](CC(N)=O)NC(=O)[C@@H]1CCCN1C(=O)[C@@H](NC(=O)CNC(=O)[C@H](CC(N)=O)NC(=O)CNC(=O)CCOCCOCCOCCOCCOCCOCCOCCOCCOCCOCCOCCOCCOCCOCCOCCOCCOCCOCCOCCOCCOCCOCCOCCOCCOCCOCCOCCOCCNC(=O)CN1CCN(CC(=O)O)CCN(CC(=O)O)CC1)C(C)C)C(=O)N[C@@H](CCC(N)=O)C(=O)N[C@H](C(=O)N[C@@H](CC(C)C)C(=O)NCC(=O)N[C@@H](CCC(N)=O)C(=O)N[C@@H](CCCNC(=N)N)C(=O)N[C@H](C(=O)NCC(=O)N[C@@H](CCCNC(=N)N)C(=O)N[C@H](C(=O)NCCOCCOCCOCCOCCOCCOCCOCCOCCOCCOCCOCCOCCOCCOCCOCCOCCOCCOCCOCCOCCOCCOCCOCCOCCOCCOCCOCCOCCC(N)=O)[C@@H](C)O)C(C)C)C(C)C` [[^18F]AlF NOTA-5G], the “Cell binding, % of total radioactivity bound” value (DX3puro (αvβ6 −) cells) is reported as 2% and 2.0 ± 0.2%, the Tumor/blood ratio ([1]; 2 h p.i.) is reported as “greater than 15/1” and the Tumor/liver ratio ([1]; 2 h p.i.) is reported as “greater than 15/1”. For the same compound, the Tumor/pancreas ratio ([1]; 2 h p.i.) was “greater than 15/1”, the Tumor/blood ratio ([1]; 4 h p.i.) was 162/1 and the Tumor/liver ratio ([1]; 4 h p.i.) was 24/1. The Tumor/muscle ratio ([1]; 4 h p.i.) was 6/1, the Tumor/pancreas ratio ([1]; 4 h p.i.) was 18/1 and the “Radioactivity levels in tissues aside from kidneys and GI tract, including bone” value ([1]; all time points (1, 2, 4 h p.i.)) was ≤ 1.6 % ID/g. It also gave a tissue uptake at 1 h ([2]; BxPC-3 tumor) of 2.3 ± 0.4 %ID/g, a tissue uptake at 4 h ([2]; BxPC-3 tumor) of 1.8 ± 0.6 %ID/g and a tissue uptake at 1 h ([2]; blood) of 0.16 ± 0.03 %ID/g. It also gave a tissue uptake at 4 h ([2]; blood) of 0.01 ± 0.01 %ID/g, an excreta dose per gram or mL at 1 h ([2]; feces) of 0.7 ± 0.1 %ID/g and an excreta dose per gram or mL at 4 h ([2]; feces) of 5 ± 2.1 %ID/g. It also gave a tissue uptake at 1 h ([2]; kidneys) of 18.6 ± 6.4 %ID/g, a tissue uptake at 4 h ([2]; kidneys) of 12.5 ± 1.8 %ID/g and a logD [3] of -2.34 ± 0.08. For the same compound, the dose excreted at 4 h [4] was 80%, the Radioactivity internalized ([5]; BxPC-3, 1 h at 37 °C, abstract: of bound activity) was ≥ 50% and the “Cell binding, % of total radioactivity bound” value ([5]; BxPC-3 αvβ6(+), 1 h, 3.75 × 10^6 cells/experiment, mean ± SD, n = 4) was 29.1 ± 3.7%. For the same compound, the “Ratio of cell binding DX3puroβ6 vs DX3puro” value (DX3puroβ6 (αvβ6 +) cells; 1 h) was 33/1, the “Ratio of internalization DX3puroβ6 vs DX3puro” value (DX3puroβ6 (αvβ6 +) cells; 1 h at 37 °C) was 96/1 and the Radioactivity internalized (DX3puroβ6 (αvβ6 +) cells; DX3puroβ6, 1 h at 37 °C, abstract: of bound activity) was ≥ 50%. The “Cell binding, % of total radioactivity bound” value (DX3puroβ6 (αvβ6 +) cells; DX3puroβ6 αvβ6(+), 1 h, 3.75 × 10^6 cells/experiment, mean ± SD, n = 4) was 66% and 66.2 ± 0.8% and the “IC50-ratio (αvβ3 vs αvβ6)” value (integrin αvβ6) was > 7700/1.
